In ChEMBL document CHEMBL4480441, “Discovery and development of novel rhodanine derivatives targeting enoyl-acyl carrier protein reductase” (Bioorg Med Chem, 2019):
≈ marks a conversion by molar mass, not a printed value.

Experiments:
[1] = system: Mycobacterium tuberculosis; experiment: Antitubercular activity against Mycobacterium tuberculosis measured after 48 hrs by luminescence based serial dilution method; assay type: functional
[2] = molecular target: T1, Enoyl-[acyl-carrier-protein] reductase [NADH] (Mycobacterium tuberculosis, UniProt P9WGR1); experiment: Inhibition of recombinant Mycobacterium tuberculosis InhA expressed in Escherichia coli […] pLysS using trans-2-decenoyl-N-acetylcysteamine as substrate by spectrophotometric method
T1 sequence (P9WGR1 whole entry): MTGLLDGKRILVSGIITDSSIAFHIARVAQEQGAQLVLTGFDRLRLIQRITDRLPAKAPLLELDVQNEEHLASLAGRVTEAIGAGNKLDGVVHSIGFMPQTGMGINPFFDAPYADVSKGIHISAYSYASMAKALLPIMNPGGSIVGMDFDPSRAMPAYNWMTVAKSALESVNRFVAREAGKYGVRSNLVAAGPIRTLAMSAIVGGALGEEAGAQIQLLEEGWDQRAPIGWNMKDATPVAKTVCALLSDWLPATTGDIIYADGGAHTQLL

[3] = molecular target: DNA gyrase (Escherichia coli, UniProt P0AES4+P0AES6); experiment: Inhibition of Escherichia coli DNA gyrase assessed as reduction in enzyme-mediated supercoiling of relaxed pBR322 DNA measured after 60 mins by electrophoresis method; assay type: protein-complex assay
[4] = system: Pseudomonas aeruginosa; experiment: Antimicrobial activity against Pseudomonas aeruginosa […] measured after 48 hrs by p-iodonitrotetrazolium violet dye based serial dilution test; assay type: functional
[5] = system: Staphylococcus aureus; experiment: Antimicrobial activity against […] Staphylococcus aureus ATCC 29213 measured after 48 hrs; assay type: functional; conditions: ATCC 29213, 48 h
Summary of the method: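 Brucella broth with 10% heat-inactivated horse serum. Inoculum of 1×10^5 bacteria per well, exposed to a range of compound concentrations at 37 °C for 48 h. Absorbance read at 590 nm. Drug-free wells served as growth control and medium-only wells as blank. MIC is the concentration giving 80% growth inhibition.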

[6] = system: Staphylococcus aureus; experiment: Antimicrobial activity against methicillin-sensitive Staphylococcus aureus ATCC 25923 measured after 48 hrs; assay type: functional; conditions: ATCC 25923, 48 h
Summary of the method: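 Brucella broth with 10% heat-inactivated horse serum. Inoculum of 1×10^5 bacteria per well, exposed to a range of compound concentrations for 48 h at 37 °C. Read as absorbance at 590 nm, with compound-free wells as control and medium-only wells as blank. Percent growth inhibition was calculated, and the concentration giving 80% inhibition was taken as the MIC.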

[7] = Cytotoxicity against HEK293 cells after 48 hrs by MTT assay; assay type: cell-based; conditions: human, read-out: MIC
[8] = molecular target: T2, 3-oxoacyl-[acyl-carrier-protein] synthase 3 (Escherichia coli, UniProt C3TDZ2); experiment: Inhibition of Escherichia coli KAS3 expressed in Escherichia coli BL21(DE3)
T2 sequence (C3TDZ2 whole entry): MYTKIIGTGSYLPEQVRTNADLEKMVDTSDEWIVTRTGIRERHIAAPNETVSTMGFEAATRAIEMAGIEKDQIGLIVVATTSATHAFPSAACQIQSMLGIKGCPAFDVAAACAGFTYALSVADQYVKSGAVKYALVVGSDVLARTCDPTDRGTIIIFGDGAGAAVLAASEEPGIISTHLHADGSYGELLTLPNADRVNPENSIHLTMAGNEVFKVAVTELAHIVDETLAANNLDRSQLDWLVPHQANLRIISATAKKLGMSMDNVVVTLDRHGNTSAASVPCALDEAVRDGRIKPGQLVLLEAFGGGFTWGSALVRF

Row | SMILES | MIC [1] [µM] | IC50 [2] [µM] | IC50 [3] [µM] | MIC [4] [µM] | MIC [5] [µM] | MIC [6] [µM] | MCC at 48 h [7] [µM] | IC50 [8] [µM]
1 | O=C(CN1C(=O)/C(=C\c2cccc(Cl)c2)SC1=S)c1ccccc1 | 40.9 (≈ 15.3 µg/mL) | 47.3 | – | – | – | – | – | –
2 | COc1cccc(/C=C2/SC(=S)N(CC(=O)c3ccccc3)C2=O)c1 | 20.5 (≈ 7.57 µg/mL) | 22.6 | – | – | – | – | – | –
3 | O=C(CN1C(=O)/C(=C\c2ccc(F)cc2)SC1=S)c1ccccc1 | 57.4 (≈ 20.5 µg/mL) | 55 | – | – | – | – | – | –
4 | COc1ccc(C(=O)CN2C(=O)/C(=C\c3ccccc3Cl)SC2=S)cc1 | 7.83 (≈ 3.16 µg/mL) | 15.3 | – | – | – | – | – | –
5 | O=C(CN1C(=O)/C(=C\c2ccc(O)cc2)SC1=S)c1ccccc1 | 33.1 (≈ 11.8 µg/mL) | 35.3 | – | – | – | – | – | –
6 | Oc1cc(Cl)ccc1Oc1ccc(Cl)cc1Cl [TRICLOSAN] | 8.65 (≈ 2.5 µg/mL) | – | > 1000 | 1.25 (≈ 0.362 µg/mL) | 0.68 (≈ 0.197 µg/mL) | 0.39 (≈ 0.113 µg/mL) | 20.5 | 850
7 | CC(=O)Nc1ccc(/C=C2/SC(=S)N(CC(=O)c3ccccc3)C2=O)cc1 | 3.18 (≈ 1.26 µg/mL) | 11.6 | – | – | – | – | – | –
8 | NNC(=O)c1ccncc1 [ISONIAZID] | 0.58 (≈ 0.0795 µg/mL) | 8.29 | > 1000 | 2.85 (≈ 0.391 µg/mL) | 1.42 (≈ 0.195 µg/mL) | 1.26 (≈ 0.173 µg/mL) | 120 | > 1000
9 | O=C(CN1C(=O)/C(=C\c2ccc(Br)cc2)SC1=S)c1ccccc1 | 21.1 (≈ 8.83 µg/mL) | 23.9 | – | – | – | – | – | –
10 | COc1ccc(C(=O)CN2C(=O)/C(=C\c3ccc(F)cc3)SC2=S)cc1 | 17.8 (≈ 6.9 µg/mL) | 20.1 | – | – | – | – | – | –
11 | COc1ccc(C(=O)CN2C(=O)/C(=C\c3ccc(C)cc3)SC2=S)cc1 | 0.49 (≈ 0.188 µg/mL) | 5.02 | – | 8.12 (≈ 3.11 µg/mL) | 10.2 (≈ 3.91 µg/mL) | 6.15 (≈ 2.36 µg/mL) | 195 | –
12 | COc1ccc(C(=O)CN2C(=O)/C(=C\c3ccc(Br)cc3)SC2=S)cc1 | 4.04 (≈ 1.81 µg/mL) | 12.1 | – | – | – | – | – | –
13 | O=C(CN1C(=O)/C(=C\c2ccccc2Cl)SC1=S)c1ccccc1 | 25.5 (≈ 9.53 µg/mL) | 25.8 | – | – | – | – | – | –
14 | COc1cc(/C=C2/SC(=S)N(CC(=O)c3ccccc3)C2=O)cc(OC)c1OC | 0.38 (≈ 0.163 µg/mL) | 3.12 | > 1000 | 5.41 (≈ 2.32 µg/mL) | 7.2 (≈ 3.09 µg/mL) | 4.61 (≈ 1.98 µg/mL) | > 200 | 780
15 | O=C(CN1C(=O)/C(=C\c2ccccc2)SC1=S)c1ccccc1 | 32.3 (≈ 11 µg/mL) | 40.2 | – | – | – | – | – | –
16 | O=C(CN1C(=O)/C(=C\c2ccc(Cl)cc2)SC1=S)c1ccccc1 | 48.2 (≈ 18 µg/mL) | 50.1 | – | – | – | – | – | –
17 | COc1ccc(C(=O)CN2C(=O)/C(=C\c3ccc(Cl)cc3)SC2=S)cc1 | 8.62 (≈ 3.48 µg/mL) | 16.5 | – | – | – | – | – | –
18 | Cc1ccc(/C=C2/SC(=S)N(CC(=O)c3ccccc3)C2=O)cc1 | 15.1 (≈ 5.34 µg/mL) | 17.5 | – | – | – | – | – | –
19 | CN(C)c1ccc(/C=C2/SC(=S)N(CC(=O)c3ccccc3)C2=O)cc1 | 12.6 (≈ 4.82 µg/mL) | 17.4 | – | – | – | – | – | –
20 | CC(/C=C1\SC(=S)N(CC(=O)O)C1=O)=C\c1ccccc1 | > 200 | > 200 | – | – | – | – | – | –
21 | COc1ccc(/C=C2/SC(=S)N(CC(=O)c3ccccc3)C2=O)cc1 | 2.95 (≈ 1.09 µg/mL) | 8.24 | – | 4.83 (≈ 1.78 µg/mL) | 4.15 (≈ 1.53 µg/mL) | 4.28 (≈ 1.58 µg/mL) | 167 | –
22 | COc1ccc(C(=O)CN2C(=O)/C(=C\c3cc(OC)c(OC)c(OC)c3)SC2=S)cc1 | 0.29 (≈ 0.133 µg/mL) | 2.55 | > 1000 | 0.95 (≈ 0.437 µg/mL) | 1.54 (≈ 0.708 µg/mL) | 1.24 (≈ 0.57 µg/mL) | > 200 | 900
23 | O=C(CN1C(=O)/C(=C\c2ccc([N+](=O)[O-])cc2)SC1=S)c1ccccc1 | 36.5 (≈ 14 µg/mL) | 43.5 | – | – | – | – | – | –
24 | COc1ccc(C(=O)CN2C(=O)/C(=C\c3ccccc3OC)SC2=S)cc1 | 9.27 (≈ 3.7 µg/mL) | 16.8 | – | – | – | – | – | –
25 | COc1ccc(C(=O)CN2C(=O)/C(=C\c3cccc(Cl)c3)SC2=S)cc1 | 2.02 (≈ 0.816 µg/mL) | 7.84 | – | 5.05 (≈ 2.04 µg/mL) | 3.88 (≈ 1.57 µg/mL) | 2.16 (≈ 0.872 µg/mL) | > 200 | –
26 | COc1ccccc1/C=C1/SC(=S)N(CC(=O)c2ccccc2)C1=O | 30.4 (≈ 11.2 µg/mL) | 28.1 | – | – | – | – | – | –
